According to ChEMBL document CHEMBL2146445, “Discovery of BIIB042, a Potent, Selective, and Orally Bioavailable γ-Secretase Modulator” (ACS Med Chem Lett, 2011):
Calls of active or inactive are those of the source. The calls are words filed in the database; no cut-off is given here.

Columns and labels:
[1] = Modulation of gamma-secretase
[2] = Ratio of tarenflurbil EC50 to compound EC50 for gamma-secretase
[3] = Modulation of gamma-secretase in CHO cells overexpressing APP V717 mutant assessed as reduction in amyloid beta42 level after 17 hrs by ELISA; format: cell-based; conditions: Cricetulus griseus
Summary of the method: (§1)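 CHO cells overexpressing APP V717F; Aβ42, Aβ40 and Aβ38 quantified together in each well by multiplex Aβ ELISA. EC50 is the mean of at least two determinations.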

Mus musculus [4] = experiment: Antialzheimer activity in CF1 mouse assessed as reduction in amyloid beta42 level in brain at 30 mg/kg, po after 4 hrs by ELISA; format: functional; design: scale not given: the % may be the effect or the level left
Summary of the method: (§2)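 Wild-type CF-1 mice received a single oral dose as a solution in ethanol:propylene glycol:10% solutol (1:1:8). Animals were sacrificed 4 h after dosing. Brain and plasma were collected for drug concentration and Aβ levels. Aβ change was expressed relative to vehicle-treated controls.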

CHO [5] = experiment: Modulation of gamma-secretase in CHO cells overexpressing APP V717 mutant assessed as effect on amyloid beta40 level after 17 hrs by ELISA; format: cell-based; conditions: Cricetulus griseus; summary of the method: as §1
CHO [6] = experiment: Modulation of gamma-secretase in CHO cells overexpressing APP V717 mutant assessed as increase in amyloid beta38 level after 17 hrs by ELISA; format: cell-based; conditions: Cricetulus griseus; summary of the method: as §1
[7] = Plasma concentration in CF1 mouse at 30 mg/kg, po after 4 hrs; format: ADME, organism-based; design: dose 30 mg/kg, route oral
Summary of the method: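 Wild-type (CF-1) mice given compound orally as a solution in ethanol:propylene glycol:10% solutol (1:1:8). Animals sacrificed 4 h post-dose; brain and plasma collected for drug exposure and Aβ levels.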

Rattus norvegicus [8] = experiment: Antialzheimer activity in F344 rat assessed as reduction in amyloid beta42 level in brain at 30 mg/kg, po after 4 hrs by ELISA; format: functional, organism-based; design: dose 30 mg/kg
[9] = Drug uptake in CF1 mouse brain at 30 mg/kg, po after 4 hrs; format: ADME, organism-based; design: dose 30 mg/kg, route oral; conditions: read-out: Drug uptake; summary of the method: as §2
Cynomolgus monkey [10] = experiment: Antialzheimer activity in cynomolgus monkey assessed as increase in amyloid beta 38 level in plasma at 10 mg/kg, po at 5 hrs; format: functional, organism-based; design: dose 10 mg/kg; conditions: Macaca fascicularis
Rattus norvegicus [11] = experiment: Antialzheimer activity in Fischer rat assessed as effect on amyloid beta 40 level in brain at 10 mg/kg, po after 4 hrs; format: functional, organism-based; design: dose 10 mg/kg
Mus musculus [12] = experiment: Antialzheimer activity in CF1 mouse assessed as increase in amyloid beta 38 level in brain at 10 mg/kg, po; format: functional, organism-based; design: dose 10 mg/kg; summary of the method: as §2
[13] = target: Neurogenic locus notch homolog protein 1 (Homo sapiens) (UniProt P46531); experiment: Inhibition of NICD-mediated HES1 protein expression in human H4 cells at 10 uM after 24 hrs by Western blot analysis; format: cell-based
Chain of Neurogenic locus notch homolog protein 1 (Homo sapiens) (P46531 whole entry): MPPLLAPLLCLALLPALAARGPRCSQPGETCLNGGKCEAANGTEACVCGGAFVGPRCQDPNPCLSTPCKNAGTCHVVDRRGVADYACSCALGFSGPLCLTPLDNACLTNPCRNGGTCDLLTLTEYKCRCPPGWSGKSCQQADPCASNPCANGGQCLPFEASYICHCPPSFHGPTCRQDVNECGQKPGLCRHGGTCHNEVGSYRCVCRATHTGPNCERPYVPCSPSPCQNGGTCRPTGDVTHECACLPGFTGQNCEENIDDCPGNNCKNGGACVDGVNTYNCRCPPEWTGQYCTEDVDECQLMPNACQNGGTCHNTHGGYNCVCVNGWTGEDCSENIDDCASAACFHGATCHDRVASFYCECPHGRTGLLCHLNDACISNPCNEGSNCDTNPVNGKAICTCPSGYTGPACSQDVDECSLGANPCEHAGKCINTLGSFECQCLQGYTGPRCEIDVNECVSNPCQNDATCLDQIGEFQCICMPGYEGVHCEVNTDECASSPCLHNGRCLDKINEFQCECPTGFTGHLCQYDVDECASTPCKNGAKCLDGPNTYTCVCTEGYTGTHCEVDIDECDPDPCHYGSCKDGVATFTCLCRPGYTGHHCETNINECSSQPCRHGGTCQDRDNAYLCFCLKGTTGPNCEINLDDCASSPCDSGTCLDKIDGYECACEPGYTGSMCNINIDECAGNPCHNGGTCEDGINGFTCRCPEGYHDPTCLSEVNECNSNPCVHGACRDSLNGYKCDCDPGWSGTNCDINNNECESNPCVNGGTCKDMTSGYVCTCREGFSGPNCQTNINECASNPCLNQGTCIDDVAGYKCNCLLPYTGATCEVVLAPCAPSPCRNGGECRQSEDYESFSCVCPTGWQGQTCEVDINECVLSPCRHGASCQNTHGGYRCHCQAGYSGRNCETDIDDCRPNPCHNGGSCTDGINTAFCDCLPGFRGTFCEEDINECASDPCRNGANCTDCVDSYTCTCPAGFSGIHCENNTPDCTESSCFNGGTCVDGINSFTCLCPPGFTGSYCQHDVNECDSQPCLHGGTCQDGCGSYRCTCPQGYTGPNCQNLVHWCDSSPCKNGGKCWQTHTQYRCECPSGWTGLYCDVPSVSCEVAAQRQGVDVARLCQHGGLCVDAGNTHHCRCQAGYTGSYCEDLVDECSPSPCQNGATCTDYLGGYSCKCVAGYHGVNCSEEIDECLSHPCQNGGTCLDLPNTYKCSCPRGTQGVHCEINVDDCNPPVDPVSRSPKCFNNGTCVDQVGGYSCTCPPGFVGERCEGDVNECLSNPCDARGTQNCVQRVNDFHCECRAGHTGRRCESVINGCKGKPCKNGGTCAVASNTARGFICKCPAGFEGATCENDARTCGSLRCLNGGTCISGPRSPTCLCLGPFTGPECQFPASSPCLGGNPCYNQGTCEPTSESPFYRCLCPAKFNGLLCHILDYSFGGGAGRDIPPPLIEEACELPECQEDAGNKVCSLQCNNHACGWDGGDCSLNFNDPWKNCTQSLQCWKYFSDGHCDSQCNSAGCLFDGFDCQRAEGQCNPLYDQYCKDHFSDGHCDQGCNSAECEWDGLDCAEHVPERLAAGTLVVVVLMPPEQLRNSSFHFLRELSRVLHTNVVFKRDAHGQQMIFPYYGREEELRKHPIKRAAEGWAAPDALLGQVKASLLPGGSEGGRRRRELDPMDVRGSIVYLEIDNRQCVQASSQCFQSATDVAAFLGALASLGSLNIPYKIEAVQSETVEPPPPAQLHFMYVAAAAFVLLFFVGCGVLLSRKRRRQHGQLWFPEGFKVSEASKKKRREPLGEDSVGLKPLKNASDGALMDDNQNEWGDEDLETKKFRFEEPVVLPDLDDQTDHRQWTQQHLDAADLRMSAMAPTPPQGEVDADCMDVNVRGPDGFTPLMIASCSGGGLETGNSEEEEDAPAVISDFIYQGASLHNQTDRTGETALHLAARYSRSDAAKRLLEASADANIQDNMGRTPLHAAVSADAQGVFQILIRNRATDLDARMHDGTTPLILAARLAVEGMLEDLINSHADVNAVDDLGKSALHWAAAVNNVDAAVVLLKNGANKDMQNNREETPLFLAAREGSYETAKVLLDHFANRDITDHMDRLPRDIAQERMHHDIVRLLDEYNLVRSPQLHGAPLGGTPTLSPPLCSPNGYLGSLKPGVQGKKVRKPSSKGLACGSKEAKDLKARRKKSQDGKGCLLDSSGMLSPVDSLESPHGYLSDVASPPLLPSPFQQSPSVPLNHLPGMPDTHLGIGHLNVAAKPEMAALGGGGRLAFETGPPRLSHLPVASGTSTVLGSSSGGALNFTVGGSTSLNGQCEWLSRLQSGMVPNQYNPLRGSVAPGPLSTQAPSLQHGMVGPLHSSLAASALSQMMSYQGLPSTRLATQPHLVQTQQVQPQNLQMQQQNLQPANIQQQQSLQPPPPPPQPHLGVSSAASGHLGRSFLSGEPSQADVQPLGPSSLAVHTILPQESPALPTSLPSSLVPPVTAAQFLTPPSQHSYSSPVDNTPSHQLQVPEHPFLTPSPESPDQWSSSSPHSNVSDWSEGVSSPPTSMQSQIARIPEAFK

Mus musculus [14] = experiment: Antialzheimer activity in CF1 mouse assessed as effect on amyloid beta 40 level in brain at 10 mg/kg, po; format: functional, organism-based; design: dose 10 mg/kg; summary of the method: as §2
Rattus norvegicus [15] = experiment: Antialzheimer activity in Fischer rat assessed as increase in amyloid beta 38 level in brain at 10 mg/kg, po after 4 hrs; format: functional, organism-based; design: dose 10 mg/kg
Cynomolgus monkey [16] = experiment: Antialzheimer activity in cynomolgus monkey assessed as effect on amyloid beta 40 level in plasma at 10 mg/kg, po at 5 hrs; format: functional, organism-based; design: dose 10 mg/kg; conditions: Macaca fascicularis

Work on `O=C(O)C1(c2ccc(-c3ccc(Cl)c(Cl)c3)c(F)c2)CC1` yielded an EC50 [1] of 40 µM and a Ratio EC50 [2] of 7.
With `CC1CCN(C(c2ccc(F)cc2)c2ccc(C(C)(C)C(=O)O)cc2-c2ccc(C(F)(F)F)cc2)CC1` (configuration not stated) the EC50 [3] was 0.45 µM, the Activity (Mus musculus [4]) was 30% and the Activity (CHO [5]) was “inactive”. For the same compound, the Activity (CHO [6]) was “Active”, the concentration at 4 h [7] was 22.8 µM and the Activity (Rattus norvegicus [8]) was “inactive”. It also gave a concentration at 4 h [9] of 16.1 µM.
With `CC1CCN([C@H](c2ccc(F)cc2)c2ccc([C@@H](C)C(=O)O)cc2-c2ccc(C(F)(F)F)cc2)CC1` the Activity (Cynomolgus monkey [10]) was “Active”, the Activity (Rattus norvegicus [11]) was “inactive” and the Activity (Mus musculus [12]) was “Active”. For the same compound, the inhibition [13] was “inactive”, the Activity (Mus musculus [14]) was “inactive” and the Activity (Rattus norvegicus [15]) was “Active”. The Activity (CHO [5]) was “inactive” and the Activity (Cynomolgus monkey [16]) was “inactive”.
